Results taken from ChEMBL document CHEMBL4334542, “Antimalarial N 1,N 3-Dialkyldioxonaphthoimidazoliums: Synthesis, Biological Activity, and Structure-activity Relationships” (ACS Med Chem Lett, 2020).
Calls of active or inactive are those of the source. No cut-off for these calls is given here.

Experiments:
Plasmodium falciparum [1] = experiment: Antimalarial activity against asexual stage of Plasmodium falciparum K1 assessed as reduction in parasite growth incubated for 96 hrs by SYBR Green I dye-based fluorescence assay; assay type: functional, organism-based; settings: K1, 96 h
In short: (§1)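 Asexual NF54, K1 and W2 parasites; proliferation read as SYBR Green I fluorescence. IC50 is the concentration giving 50% of the net SYBR Green I fluorescence of untreated control cultures; mean ± SEM of n = 3 independent biological replicates.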

Plasmodium falciparum [2] = experiment: Antimalarial activity against Plasmodium falciparum NF54 early gametocytes transfected with luciferase gene incubated for 48 hrs by luciferase reporter gene assay; assay type: functional, organism-based; settings: NF54, 48 h
In short: (§2)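 Gametocytes of NF54-Pfs16-GFP-Luc, early (>95% stage II/III) or late (>90% stage IV/V); luciferase read-out. IC50 is the concentration giving 50% reduction of luminescence; mean ± SEM of n = 3 independent biological replicates.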

Plasmodium falciparum [3] = experiment: Antimalarial activity against asexual stage of Plasmodium falciparum W2 assessed as reduction in parasite growth incubated for 96 hrs by SYBR Green I dye-based fluorescence assay; assay type: functional, organism-based; settings: W2, 96 h
Plasmodium falciparum [4] = experiment: Antimalarial activity against asexual stage of Plasmodium falciparum NF54 assessed as reduction in parasite growth incubated for 96 hrs by SYBR Green I dye-based fluorescence assay; assay type: functional, organism-based; settings: NF54, 96 h; in short: as §1
Plasmodium falciparum [5] = experiment: Antimalarial activity against Plasmodium falciparum NF54 late gametocytes transfected with luciferase gene incubated for 48 hrs by luciferase reporter gene assay; assay type: functional, organism-based; settings: NF54, 48 h; in short: as §2
Plasmodium falciparum [6] = experiment: Antimalarial activity against asexual stage of Plasmodium falciparum 3D7 infected in erythrocytes assessed as reduction in parasite growth incubated for 48 hrs under hypoxic condition by Hoechst 33342 staining based flow cytometry; assay type: functional, organism-based; settings: 3D7, 48 h
In short: (§3)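 Asexual Dd2 and 3D7 parasites in erythrocytes; DNA content of infected cells measured by Hoechst 33342 staining and FACS. IC50 is the concentration giving 50% of the net fluorescence of untreated control cultures; mean ± SD of n = 3 separate determinations.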

Plasmodium falciparum [7] = experiment: Antimalarial activity against asexual stage of Plasmodium falciparum Dd2 infected in erythrocytes assessed as reduction in parasite growth incubated for 48 hrs under hypoxic condition by Hoechst 33342 staining based flow cytometry; assay type: functional, organism-based; settings: Dd2, 48 h; in short: as §3
CHO-K1 = experiment: Cytotoxicity against CHOK1 cells assessed as reduction in cell viability incubated for 48 hrs by CellTiter 96 aqueous one solution assay; assay type: cell-based; settings: Cricetulus griseus, CHO-K1, 48 h
In short: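 Cell growth measured by a tetrazolium dye assay. IC50 is the concentration reducing growth by 50% relative to untreated cultures; mean ± SD of n = 3 separate determinations.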

Plasmodium falciparum [8] = experiment: Antimalarial activity against asexual stage of Plasmodium falciparum NF54 assessed as reduction in parasite growth at 1 uM incubated for 96 hrs by SYBR Green I dye-based fluorescence assay relative to control; assay type: functional; design: scale not given: the % may be the effect or the level left
[9] = Redox cycling activity of the compound […] measured after 45 mins by phenol red reagent based horseradish peroxidase coupled assay
In short: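 Redox cycling EC50 determined by the phenol red horseradish peroxidase assay.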

Plasmodium falciparum [10] = experiment: Antimalarial activity against Plasmodium falciparum NF54 incubated for 48 hrs by [3H]-hypoxanthine incorporation assay; assay type: functional, organism-based
Plasmodium falciparum [11] = experiment: Antimalarial activity against Plasmodium falciparum TM90C2B incubated for 48 hrs by [3H]-hypoxanthine incorporation assay; assay type: functional, organism-based
Plasmodium falciparum [12] = experiment: Antimalarial activity against Plasmodium falciparum K1 incubated for 48 hrs by [3H]-hypoxanthine incorporation assay; assay type: functional, organism-based

Row | Compound | IC50 (Plasmodium falciparum [1]) [nM] | IC50 (Plasmodium falciparum [2]) [nM] | IC50 (Plasmodium falciparum [3]) [nM] | IC50 (Plasmodium falciparum [4]) [nM] | IC50 (Plasmodium falciparum [5]) [nM] | IC50 (Plasmodium falciparum [6]) [nM] | IC50 (Plasmodium falciparum [7]) [nM] | IC50 (CHO-K1) [nM] | also measured
1 | CCC[n+]1c2c(n(CC(C)C)c1C)C(=O)c1ccccc1C2=O | 4.42 | 269 | 2.12 | 2.97 | 842 | – | – | – | –
2 | Cc1n(CC(C)C)c2c([n+]1CC(C)C)C(=O)c1ccccc1C2=O | 12.5 | 337 | 5.75 | 9.19 | 812 | – | – | – | –
3 | CCCC[n+]1c2c(n(C)c1C)C(=O)c1ccccc1C2=O | – | – | – | – | – | 4.3 | 14.1 | 13100 | –
4 | Cc1n(C)c2c([n+]1C1CC1)C(=O)c1ccccc1C2=O | – | – | – | – | – | 25.7 | 30.4 | 3100 | –
5 | CCCC[n+]1c2c(n(CCC)c1C)C(=O)c1ccccc1C2=O | – | – | – | – | – | 18.8 | 20.9 | 26800 | –
6 | CC[n+]1c2c(n(C(C)C)c1C)C(=O)c1ccccc1C2=O | – | – | – | – | – | 61.5 | 11.7 | 15100 | –
7 | CCCCn1c2c([n+](CCCC)c1C)C(=O)c1ccccc1C2=O | – | – | – | – | – | 50.5 | 43.6 | 30400 | –
8 | CCCCCCCCCCCC[n+]1c2c(n(CC(C)C)c1C)C(=O)c1ccccc1C2=O | 11.2 | 361 | 5.5 | 4.3 | 174 | – | – | – | –
9 | CN(C)c1ccc2nc3ccc(N(C)C)cc3[s+]c2c1 [METHYLENE BLUE ANHYDROUS] | – | 95 | – | – | 143 | – | – | – | –
10 | CCCC[n+]1c2c(n(CC(C)C)c1C)C(=O)c1ccccc1C2=O | 9.85 | 181 | 5.1 | 7.2 | 275 | – | – | – | –
11 | CCCn1c2c([n+](CCC)c1C)C(=O)c1ccccc1C2=O | – | – | – | – | – | 26.9 | 11.3 | 16200 | –
12 | Cc1n(C2CC2)c2c([n+]1C1CC1)C(=O)c1ccccc1C2=O | – | – | – | – | – | 41.5 | 38.6 | 42500 | –
13 | Cc1nc2c(n1C(C)C)C(=O)c1ccccc1C2=O | – | – | – | – | – | – | – | – | Activity (Plasmodium falciparum [8]): <=50%; Activity [9]: inactive
14 | CCCCn1c2c([n+](C3CC3)c1C)C(=O)c1ccccc1C2=O | – | – | – | – | – | 182 | 20.8 | 10100 | –
15 | CCCC[n+]1c2c(n(C(C)C)c1C)C(=O)c1ccccc1C2=O | – | – | – | – | – | 11.6 | 14.9 | 80300 | –
16 | CC[n+]1c2c(n(C)c1C)C(=O)c1ccccc1C2=O | – | – | – | – | – | 8.4 | 19.9 | 3600 | –
17 | CCC[n+]1c2c(n(C)c1C)C(=O)c1ccccc1C2=O | – | – | – | – | – | 4.8 | 14.3 | 3900 | –
18 | CCn1c2c([n+](C3CC3)c1C)C(=O)c1ccccc1C2=O | – | – | – | – | – | 66.1 | 35 | 6600 | –
19 | CCCn1c2c([n+](C3CC3)c1C)C(=O)c1ccccc1C2=O | – | – | – | – | – | 331 | 20.7 | 5500 | –
20 | CCCn1c2c([n+](CC)c1C)C(=O)c1ccccc1C2=O | 6.5 | 390 | 4.94 | 3.45 | 709 | 3.7 | 8.4 | 8200 | IC50 (Plasmodium falciparum [10]): 1.2 nM; IC50 (Plasmodium falciparum [11]): 2.2 nM; IC50 (Plasmodium falciparum [12]): 2.2 nM; Activity [9]: Active

Row | Compound | IC50 (Plasmodium falciparum [1]) [nM] | IC50 (Plasmodium falciparum [2]) [nM] | IC50 (Plasmodium falciparum [3]) [nM] | IC50 (Plasmodium falciparum [4]) [nM] | IC50 (Plasmodium falciparum [5]) [nM] | IC50 (Plasmodium falciparum [6]) [nM] | IC50 (Plasmodium falciparum [7]) [nM] | IC50 (CHO-K1) [nM] | also measured
21 | CCCCCCCCCC[n+]1c2c(n(CC(C)C)c1C)C(=O)c1ccccc1C2=O | 13.3 | 370 | 6.1 | 4.96 | 237 | – | – | – | –
22 | CCCn1c(C)nc2c1C(=O)c1ccccc1C2=O | – | – | – | – | – | – | – | – | Activity (Plasmodium falciparum [8]): <=50%; Activity [9]: inactive
23 | CCn1c2c([n+](CC)c1C)C(=O)c1ccccc1C2=O | – | – | – | – | – | 6 | 19.1 | 14700 | –
24 | COCC[n+]1c2c(n(Cc3cnccn3)c1C)C(=O)c1ccccc1C2=O [SEPANTRONIUM BROMIDE] | – | – | – | – | – | 38.6 | 45.9 | – | –
25 | O=C1C(O)=C([C@H]2CC[C@H](c3ccc(Cl)cc3)CC2)C(=O)c2ccccc21 [ATOVAQUONE] | – | – | – | – | – | 2.8 | 2.5 | – | IC50 (Plasmodium falciparum [10]): 0.4 nM; IC50 (Plasmodium falciparum [11]): 11500 nM; IC50 (Plasmodium falciparum [12]): 0.5 nM
26 | Cc1n(C)c2c([n+]1C)C(=O)c1ccccc1C2=O | – | – | – | – | – | 22.6 | 26.5 | 5700 | –
27 | CC[n+]1c2c(n(CC(C)C)c1C)C(=O)c1ccccc1C2=O | 3.1 | 33 | 1.62 | 1.63 | 1020 | – | – | – | –
28 | C[C@H]1[C@H](OC(=O)CCC(=O)O)O[C@@H]2O[C@@]3(C)CC[C@H]4[C@H](C)CC[C@@H]1[C@@]24OO3 [ARTESUNATE] | 3.26 | 63 | – | 3 | 259 | 22.8 | 13.3 | – | IC50 (Plasmodium falciparum [10]): 3.2 nM; IC50 (Plasmodium falciparum [11]): 2.7 nM; IC50 (Plasmodium falciparum [12]): 1.4 nM
29 | Cc1n(CC(C)C)c2c([n+]1C1CC1)C(=O)c1ccccc1C2=O | 5.85 | 139 | 2.55 | 3.94 | 832 | – | – | – | –
30 | Cc1n(CC(C)C)c2c([n+]1C)C(=O)c1ccccc1C2=O | 3.4 | 41 | 1.85 | 1.92 | 1090 | – | – | – | –
31 | Cc1n(C)c2c([n+]1C(C)C)C(=O)c1ccccc1C2=O | – | – | – | – | – | 4.8 | 16.1 | 4700 | –
32 | CCCCn1c(C)nc2c1C(=O)c1ccccc1C2=O | – | – | – | – | – | – | – | – | Activity (Plasmodium falciparum [8]): <=50%; Activity [9]: inactive
33 | CC1=CC(=O)c2ccccc2C1=O [MENADIONE] | – | – | – | – | – | – | – | – | Activity (Plasmodium falciparum [8]): 20 - 40%
34 | CCn1c(C)nc2c1C(=O)c1ccccc1C2=O | – | – | – | – | – | – | – | – | Activity (Plasmodium falciparum [8]): <=50%; Activity [9]: inactive
35 | O=C1C=CC(=O)C=C1 [BENZOQUINONE] | – | – | – | – | – | – | – | – | Activity (Plasmodium falciparum [8]): 20 - 40%
36 | Cc1n(C(C)C)c2c([n+]1C1CC1)C(=O)c1ccccc1C2=O | – | – | – | – | – | 15.8 | 25 | 14600 | –
37 | Cc1nc2c(n1C)C(=O)c1ccccc1C2=O | – | – | – | – | – | – | – | – | Activity (Plasmodium falciparum [8]): <=50%; Activity [9]: inactive
38 | CCCCCC[n+]1c2c(n(CC(C)C)c1C)C(=O)c1ccccc1C2=O | 10 | 143 | 5.28 | 6.2 | 551 | – | – | – | –
39 | CCCCCCCC[n+]1c2c(n(CC(C)C)c1C)C(=O)c1ccccc1C2=O | 8.23 | 39 | 3.6 | 4.36 | 164 | – | – | – | –
40 | Cc1n(CC(C)C)c2c([n+]1C(C)C)C(=O)c1ccccc1C2=O | 4.22 | 229 | 1.96 | 2.36 | 689 | – | – | – | –
